We go through 18 compounds from ChEMBL document CHEMBL4406854, “Synthesis and in-vitro anti-HIV-1 evaluation of novel pyrazolo[4,3-c]pyridin-4-one derivatives” (Eur J Med Chem, 2019).

Calls of active or inactive are those of the source. No cut-off for these calls is given here.

Data set [1] has as its system Human immunodeficiency virus 1. The data set can be described thus: Antiviral activity against HIV1 NL4.3 infected in human TZM-bl cells measured upto 10 hrs by bright Glo-luciferase reporter gene assay. It is filed as functional, organism-based. In short, it runs like this:
(§1)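 Time-of-addition: TZM-bl cells seeded at 10^4 cells/well and incubated overnight, then infected with HIV-1 NL4.3 (400 TCID50) in complete DMEM containing […] DEAE-dextran. Compounds and reference antiretrovirals were applied at five times their IC50 at 0, 1, 2, 3, 4, 6, 8, 10, 18 and 24 h post infection. Luciferase (RLU) was read 48 h post infection, in triplicate, as mean±SD.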

In data set [2] the test system is Human immunodeficiency virus 1. The data set can be described thus: Antiviral activity against HIV1 NL4.3 infected in human TZM-bl cells measured upto 3 hrs by bright Glo-luciferase reporter gene assay. Type of data set: functional, organism-based. The gist of the method: as §1
(In general: Reporter assays use an easily measured gene product as a stand-in for the process of interest.)

A short description of data set [3]: Therapeutic index, ratio of CC50 for human TZM-bl cells to IC50 for antiviral activity against HIV1 N119 infected in human TZM-bl cells. It is filed as toxicity, cell-based. To be noted: read-out: Ratio CC50/IC50. The gist of the method: (§2)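 TI = CC50/IC50. CC50 came from TZM-bl cells (10^4/well) exposed to serial two-fold dilutions for 48 h at 37 °C, 5% CO2, with MTT viability and non-linear regression fitting. IC50 came from TZM-bl cells infected 2 h, treated with sub-toxic two-fold dilutions for 48 h, with luciferase RLU read-out.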

Data set [4] can be described thus: Therapeutic index, ratio of CC50 for human TZM-bl cells to IC50 for antiviral activity against HIV1 92/BR/018 infected in human TZM-bl cells. Type of data set: toxicity, cell-based. To be noted: read-out: Ratio CC50/IC50. In short, it runs like this: as §2
The nature of data set [5]: Therapeutic index, ratio of CC50 for human TZM-bl cells to IC50 for antiviral activity against HIV1 VB59 infected in human TZM-bl cells. To be noted: read-out: Ratio CC50/IC50. It is filed as toxicity, cell-based. The gist of the method: (§3)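 TI = CC50/IC50. CC50 came from 48 h MTT viability of TZM-bl cells. IC50 came from 48 h luciferase read-out in TZM-bl cells infected for 2 h with HIV-1 UG070 or VB59 and then treated with two-fold dilutions at sub-toxic concentrations.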

Data set [6] has as its system Human immunodeficiency virus 1. Nature of the data set: Antiviral activity against HIV1 92/BR/018 infected in human TZM-bl cells incubated for 48 hrs by bright Glo-luciferase reporter gene assay. Type of data set: functional, organism-based. To be noted: Human immunodeficiency virus 1, 92/BR/018, TZM-bl. In short, it runs like this: (§4)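 TZM-bl cells (HeLa-derived, expressing CD4/CXCR4/CCR5, with an LTR-driven luciferase reporter) were seeded at 10^4 cells/well overnight. Cells were infected with pre-titrated virus for 2 h, then given serial two-fold dilutions of sub-toxic compound concentrations and incubated 48 h. Luciferase substrate was added and RLU read. IC50 was taken from percent inhibition versus infected untreated controls. NVP and AZT served as controls.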

Data set [7] concerns Human immunodeficiency virus 1. The data set can be described thus: Antiviral activity against HIV1 NARI-DR infected in human TZM-bl cells incubated for 48 hrs by bright Glo-luciferase reporter gene assay. Type of data set: functional, organism-based. To be noted: Human immunodeficiency virus 1, NARI-DR. In short, it runs like this:
as §4

Data set [8] in a line: Therapeutic index, ratio of CC50 for human TZM-bl cells to IC50 for antiviral activity against HIV1 NARI-DR infected in human TZM-bl cells. Type of data set: toxicity, cell-based. The settings on record: read-out: Ratio CC50/IC50. The gist of the method: as §2
Data set [9] is described as follows: Therapeutic index, ratio of CC50 for human TZM-bl cells to IC50 for antiviral activity against HIV1 UG070 infected in human TZM-bl cells. Type of data set: toxicity, cell-based. To be noted: read-out: Ratio CC50/IC50. The gist of the method:
as §3

The nature of data set [10]: Cytotoxicity against human TZM-bl cells assessed as reduction in cell viability incubated for 48 hrs by MTT assay. It is filed as cell-based. The gist of the method: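 TZM-bl cells (10^4/well) were seeded overnight at 37 °C in humidified 5% CO2. Serial two-fold dilutions were added, with AZT as control, for 48 h. Viability was read by MTT, and CC50 (concentration leaving 50% of cells viable) was obtained by non-linear regression.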
Background: Formazan colour is commonly taken as a measure of viable cells.

The test system of data set [11] is Human immunodeficiency virus 1. The data set can be described thus: Antiviral activity against HIV1 VB51 infected in human PBMC cells incubated for 5 days by bright Glo-luciferase reporter gene assay. It is filed as functional, organism-based. To be noted: Human immunodeficiency virus 1, VB51, 120 h. In short, it runs like this: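 PBMCs (0.2×10^6 cells/well) were activated with PHA-p (5µg/mL) and IL-2 (5U/mL). Sub-toxic concentrations, chosen from a 5-day MTT CC50 at 37 °C in 5% CO2, were used against R5-tropic HIV-1 VB51.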

Data set [12] is described as follows: Cytotoxicity against human PBMC cells assessed as reduction in cell viability incubated for 5 days by MTT assay. Type of data set: cell-based. In short, it runs like this: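 PBMCs (0.2×10^6 cells/well) were activated with PHA-p (5 µg/mL) and IL-2 (5 U/mL) and exposed to serial two-fold compound dilutions at 37 °C, 5% CO2, for 5 days. Viability was measured by MTT and CC50 calculated.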

Data set [13] concerns Human immunodeficiency virus 1. Nature of the data set: Antiviral activity against HIV1 VB59 infected in human TZM-bl cells incubated for 48 hrs by bright Glo-luciferase reporter gene assay. To be noted: Human immunodeficiency virus 1, VB59, TZM-bl. Type of data set: functional, organism-based. The gist of the method:
(§5)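 TZM-bl cells (10^4/well, seeded the day before) were infected with pre-titrated HIV-1 VB59 or UG070 stocks for 2 h. Serial two-fold dilutions at sub-toxic concentrations were then added, with AZT as control, for 48 h. Britelite plus luciferase substrate was added and RLU measured. IC50 was derived from percent inhibition against infected untreated and uninfected controls.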

Data set [14] can be described thus: Therapeutic index, ratio of CC50 for human PBMC cells to IC50 for antiviral activity against HIV1 VB51 infected in human PBMC cells.
Data set [15] has as its system Human immunodeficiency virus 1. The data set can be described thus: Antiviral activity against HIV1 N119 infected in human TZM-bl cells incubated for 48 hrs by bright Glo-luciferase reporter gene assay. Type of data set: functional, organism-based. The settings on record: Human immunodeficiency virus 1, N119, TZM-bl. The gist of the method: as §4
Data set [16] deals with Human immunodeficiency virus 1. The data set can be described thus: Antiviral activity against HIV1 UG070 infected in human TZM-bl cells incubated for 48 hrs by bright Glo-luciferase reporter gene assay. Type of data set: functional, organism-based. The settings on record: Human immunodeficiency virus 1, UG070, TZM-bl. The gist of the method: as §5

Regarding `Cc1cc(C)cc(-n2ncc3c(=O)[nH]c(C)cc32)c1`, the result in data set [1] and in data set [2] was Active. Further, the selectivity ratio came to 210 in [3]; 91 in [4]; 185 in data set [5]; 268 in [8]; 243 in [9]; 68 in data set [14]. The IC50 in data set [6] was found to be 7.42 µM; in data set [7], 2.53 µM; in [11], 8.65 µM; in data set [13], 3.67 µM; in [15], 3.24 µM; in [16], 2.79 µM. Besides, the CC50 at 48 h in data set [10] is 679 µM. Moreover, the 50% cytotoxic concentration (CC50) at 120 h in data set [12] is 592 µM.

`Cc1cc2c(cnn2-c2cccc(C(F)(F)F)c2)c(=O)[nH]1`: the CC50 at 48 h in data set [10] stood at 34.1 µM. The compound also had an IC50 in [13] of 128 µM.

With `Cc1cc2c(cnn2-c2cc(F)cc(F)c2)c(=O)[nH]1`, the CC50 at 48 h in data set [10] was determined as 130 µM. The IC50 in data set [13] is greater than 192 µM.

Turning to `Cc1cc2c(cnn2-c2ccc(Cl)cc2)c(=O)[nH]1`, in [10], the CC50 at 48 h was 260 µM. This compound came in with an IC50 in data set [13] greater than 193 µM.

Turning to `Cc1cc2c(cnn2-c2ccc(C(F)(F)F)cc2)c(=O)[nH]1`, the CC50 at 48 h in [10] worked out at 100 µM. In data set [13], the IC50 was greater than 171 µM.

As to `Cc1cc2c(cnn2-c2ccccc2)c(=O)[nH]1`, the selectivity ratio in data set [5] stood at 5.86. Also, in data set [10], the CC50 at 48 h worked out at 708 µM. Besides, the IC50 in [13] was 121 µM; in data set [16], 444 µM.

For the compound `Cc1ccc(-n2ncc3c(=O)[nH]c(C)cc32)cc1`, the selectivity ratio in data set [5] amounted to 6.6; in data set [9], 1.67. In [10], the CC50 at 48 h turned out to be 383 µM. For the same compound, the IC50 in [13] stood at 58.1 µM; in data set [16], 229 µM.

`COc1cccc(-n2ncc3c(=O)[nH]c(C)cc32)c1`: the selectivity ratio in data set [5] was 2.24. Further, in data set [10], the CC50 at 48 h amounted to 553 µM. Moreover, the IC50 is 247 µM in [13] and greater than 196 µM in data set [16].

With `Cc1cc2c(cnn2-c2ccc(Br)cc2)c(=O)[nH]1`, in data set [5], the selectivity ratio amounted to 0.58. Also, the CC50 at 48 h in [10] worked out at 79.8 µM. In addition, the IC50 in [13] came to 138 µM.

With `Cc1cc2c(cnn2-c2ccc(F)c(F)c2)c(=O)[nH]1`, the CC50 at 48 h in [10] was determined as 133 µM. In addition, the IC50 in data set [13] was greater than 192 µM.

With `Cc1cc2c(cnn2-c2cccc(Br)c2)c(=O)[nH]1`, in data set [5], the selectivity ratio was 0.52. Further, in [10], the CC50 at 48 h was determined as 72.6 µM. The IC50 in data set [13] is 139 µM.

Regarding `Cc1cc2c(cnn2-c2ccc(Cl)c(Cl)c2)c(=O)[nH]1`, the CC50 at 48 h in data set [10] was found to be 93.5 µM. Also, the IC50 in [13] is greater than 171 µM.

For `Cc1cn([C@H]2C[C@H](N=[N+]=[N-])[C@@H](CO)O2)c(=O)[nH]c1=O` [ZIDOVUDINE], the CC50 at 48 h in [10] was found to be 872 µM. Further, in data set [12], the CC50 at 120 h was 1070 µM.

For `Cc1cc2c(cnn2-c2cc(Cl)cc(Cl)c2)c(=O)[nH]1`, the CC50 at 48 h in [10] was 93.5 µM. In data set [13], this compound returned an IC50 greater than 171 µM.

Take `Cc1cc2c(cnn2-c2ccc(C)c(C)c2)c(=O)[nH]1`: the selectivity ratio in data set [5] is 0.74. The CC50 at 48 h in [10] stood at 93.4 µM. The compound also returned an IC50 in [13] of 126 µM.

With `Cc1cc2c(cnn2-c2cccc(F)c2)c(=O)[nH]1`, in [10], the CC50 at 48 h is 159 µM. The compound further gave an IC50 in [13] greater than 206 µM.

Consider `Cc1cc2c(cnn2-c2ccc(C(C)(C)C)cc2)c(=O)[nH]1`, for which the CC50 at 48 h in [10] was 45.9 µM. In data set [13], the IC50 is greater than 178 µM.

`Cc1ccnc2c1NC(=O)c1cccnc1N2C1CC1` [NEVIRAPINE]: the selectivity ratio in data set [3] is 4.3; in [4], 1990; in [8], 2.6; in data set [14], 5280. Further, the IC50 in data set [6] is 0.3 µM; in data set [7], 232 µM; in [11], 0.19 µM; in [15] it was 140 µM. The CC50 at 120 h in data set [12] was 1000 µM.

What is called IC50 is the point on the concentration scale where inhibition reaches its midpoint. A high value points to a need for much substance. For orientation: CC50 means the concentration at which the toxic effect on the cells reaches its halfway point.
